In the EternaBench riboswitch data:

System: MS2 coat protein
Assay: apparent Kd, MS2 coat protein; higher = weaker binding; RNA-MaP array; theophylline 2 mM where present
Procedure, shortened: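 Each design was made on Illumina sequencing-chip clusters by stalled E. coli RNA polymerase and titrated with SNAP-549-labelled MS2 coat protein from 0.7 or 1.5 nM, doubling to 3 µM, in the absence and then the presence of constant ligand. The buffer was 100 mM Tris-HCl pH 7.5, 80 mM KCl, 4 mM MgCl2, BSA, DTT, yeast tRNA and Tween-20. The apparent Kd is the median of filtered per-cluster fits of binding curves, with green signal normalised to red-channel RNA signal and control-cluster median Fmax.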

[1] = designed as: ON switch for theophylline, no ligand
[2] = ligand present: theophylline, designed as: ON switch for theophylline
[3] = designed as: OFF switch for theophylline, no ligand
[4] = ligand present: theophylline, designed as: OFF switch for theophylline

Sequence | apparent Kd [1] [nM] | apparent Kd [2] [nM] | apparent Kd [3] [nM] | apparent Kd [4] [nM]
ACGACGCAUACAGAUACCAGUAGAACAUGAGGAUCACCCAUGUCUGAGGCGCUCCGCCACUGCCCUUGGCAGCUGUAUGCGUCAG | 9.7 | 14.2 |  | 
AUCUCGUUCAAUAUACCGCCUUGACUAGAUACCAGCAUGGACCCAUGCCCUUGGCAGCUGGACAUGAGGAUCACCCAUGUUUCAG | 12.4 | 14.6 |  | 
AUCAUGUAAUCAGAUACCAGACAUCUUUUAAUACAUAUUACAUGAGGAUCACCCAUGUUGGUCCCUUGGCAGCUGAAAUAUUUUU | 197 | 86.8 |  | 
AAUGAACAUGAGGAUCACCCAUGUCGUGAUACCAGCCGUAAGAGUGGCCCUUGGCAGCGCCAUGAGGACAACAACAUACAUGAGG | 24.3 | 27 |  | 
AUAACAUGAGGAUCACCCAUGUAGAGUGAUACCAGACUACGUAAUGUCCCUUGGCAGCACAAGUAAAGUUACGAAUAAUGAUAGA | 179 | 50.8 |  | 
UCUGGGUCCGCAAGGACCUGGAGUUGCGAUACCAGCACGGUAACGUGCCCUUGGCAGCGCACAUGAGGAUCACCCAUGUGGUGUU |  |  | 261 | 436
AGCCCUGUGCUAGAUACCAGCUACAUGAGGAUCACCCAUGUGCGUCAGAAAUGACUGUGUAGCCCUUGGCAGCUAAAUGCAUGUA |  |  | 11.8 | 28
AGCGACAUGCGUGAUACCAGCUACAUGAGGAUCACCCAUGUAAGUAGGAAACUACUGUGUAGCCCUUGGCAGCACAAUGCAUGUC |  |  | 19.8 | 43.5
AUACCUAGUGAGUCGUGUUUCUUUUCAGAUACCAGACUUUUCGUUGUCCCUUGGCAGCUGUUUUACAUGAGGAUCACCCAUGUUG |  |  | 15.7 | 23.6
GGCGGACUUAUAGAUACCAGCACAUGAGGAUCACCCAUGUAUGGUCGCACCUCAGUCCUGUGCCCUUGGCAGCUAUAAUAGAUUU |  |  | 19.7 | 115
AAACGUUGCUCAGAUACCAGACAUGAGGAUCACCCAUGUACCAAGGUAAAGAAAUAACGUGUCCCUUGGCAGCUGAGCAACGAAA |  |  | 11 | 113
AAACGUUGCUCAGAUACCAGACAUGAGGAUCACCCAUGUACCAAGGUACCCGAAAGGAAUGUCCCUUGGCAGCUGAGCAACGAAA |  |  | 9.57 | 21.6
UGGUACAUGAGGAUCACCCAUGUUCCAGAUACCAGUGUCCCGCUGCACCCUUGGCAGCUGGUGGCACAUGAGGAUCACCCAUGUG |  |  | 15 | 17.1
UUGGUACGACAGCUCAUAUAAGCAUGUGAUACCAGACUGGAAACAGUCCCUUGGCAGCACUUUACAUGAGGAUCACCCAUGUCGG |  |  | 221 | 191
UUUGAUAGGACAGAUACCAGCGUGUUAUAGAACAUGAGGAUCACCCAUGUAGUGAUCAAGCGCCCUUGGCAGCUGGUUUGUUAGG | 229 | 395 |  | 
UUCUACAUGAGGAUCACCCAUGUAAACGAUACCAGACGAGUAUUAGUCCCUUGGCAGCGUAGAGUGUCGUUUAUAGUAGGAUACC | 22.7 |  |  | 
UAUACAUGAGGAUCACCCAUGUGCCAUGAUACCAGACAUGAAAAUGUCCCUUGGCAGCAUGGUGAUUGUAUAGCGGGAAACCCGA | 160 | 196 |  | 
AAUAAAUCACAUGAGGAUCACCCAUGUGAUACCAGCCUGGAAACAGGCCCUUGGCAGCACAUGAGGAUCACCCAUGUGCUAAAUA |  |  | 8.81 | 8.4
GCAAUACAUGAGGAUCACCCAUGUGCAGAUACCAGAGGUGUAUGCCUCCCUUGGCAGCUGCGACGCUCUGGCAUCUUGUGGGAUG | 51.8 | 48.8 |  | 
GUGGAGACAUGAGAUACCAGUCUCUUUAACAUGAGGAUCACCCAUGUAAUGCUCCUCGGAGACCCUUGGCAGCUCAGUAUGAUGA |  |  | 39.9 | 157
UCGUGUAUAUCGGAUACCAGUGAAAUCGAUACAUGAGGAUCACCCAUGUGAGAGGAUGUACACCCUUGGCAGCUGUAUAUAUCUA | 32.8 | 14.7 |  | 
AACAUGAGGAUCACCCAUGUUUUAUGGGAUACCAGAGACGAAAGUCUCCCUUGGCAGCCCAAGCUGCUCCAUACGAAAGUAUGGU | 14.3 | 14 |  | 
UAAUAAAUAAGUGAUACCAGCGAGAAAACAUGAGGAUCACCCAUGUUCGCCCAUGUUAAGCGCCCUUGGCAGCACAAAUAUAAAA |  |  | 26.1 | 84.9
